Source: ChEMBL document CHEMBL1126070, “Bisquinolines. 1. N,N-bis(7-chloroquinolin-4-yl)alkanediamines with potential against chloroquine-resistant malaria” (J Med Chem, 1992)

Legend:
Plasmodium falciparum [1] = experiment: In vitro activity against Plasmodium falciparum D6; assay type: functional, organism-based
In short: (§1)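 Test compounds dissolved in DMSO and serially diluted in culture medium. Erythrocytes at 0.25 to 0.5% parasitemia added in 96-well microdilution plates to a final hematocrit of 1.5%. Activity indexed by inhibition of [3H]hypoxanthine uptake. IC50 derived from this uptake.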

Plasmodium falciparum [2] = experiment: In vitro activity against Plasmodium falciparum W-2; assay type: functional, organism-based; in short: as §1
Plasmodium berghei [3] = experiment: In vivo antimalarial activity against Plasmodium berghei infected mice (Mus musculus) at 160 mg/kg; assay type: functional
Plasmodium berghei [4] = experiment: In vivo antimalarial activity against Plasmodium berghei infected mice (Mus musculus) at 40 mg/kg; assay type: functional
Plasmodium berghei [5] = experiment: In vivo antimalarial activity against Plasmodium berghei infected mice (Mus musculus) at 640 mg/kg; C-1; assay type: functional, organism-based; set-up: dose 640 mg/kg
[6] = Resistance index was measured as the ratio of IC50 of Plasmodium falciparum W-2 clone / IC50 of P. falciparum D-6 clone; assay type: functional
In short: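 P. falciparum clones D-6 (mefloquine-resistant) and W-2 (CQ-, pyrimethamine-, sulfadoxine- and quinine-resistant) were tested in parallel. Compounds were dissolved in DMSO and serially diluted in culture medium. Infected erythrocytes at 0.25–0.5% parasitemia were added to a final 1.5% hematocrit. IC50 for each clone came from inhibition of tritiated hypoxanthine uptake, and the index is IC50(W-2)/IC50(D-6).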

Plasmodium berghei [7] = experiment: In vivo antimalarial activity against Plasmodium berghei infected mice (Mus musculus) at 640 mg/kg; assay type: functional
Plasmodium berghei [8] = experiment: In vivo antimalarial activity against Plasmodium berghei infected mice (Mus musculus) at 640 mg/kg; Skin lesions at injection site; assay type: functional, organism-based; set-up: dose 640 mg/kg; details: Skin of body
In short: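 P. berghei (KBG 173) infected male mice, 5 per dose, given a single subcutaneous dose 3 days post-infection. Injection sites examined for skin lesions.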

Plasmodium berghei [9] = experiment: In vivo antimalarial activity against Plasmodium berghei infected mice (Mus musculus) at 320 mg/kg

Row | SMILES | IC50 (Plasmodium falciparum [1]) [nM] | IC50 (Plasmodium falciparum [2]) [nM] | T-C (Plasmodium berghei [3]) [days] | T-C (Plasmodium berghei [4]) [days] | T-C (Plasmodium berghei [5]) | Resistance index [6] | T-C (Plasmodium berghei [7]) [days] | T-C (Plasmodium berghei [8]) | T-C (Plasmodium berghei [9]) [days]
1 | Clc1ccc2c(NCCCCCCCCNc3ccnc4cc(Cl)ccc34)ccnc2c1 | 5.6 | 3.1 | 1 | -0.2 | Curative-1 | 0.6 | – | – | –
2 | Clc1ccc2c(NCCCCCNc3ccnc4cc(Cl)ccc34)ccnc2c1 | 2.5 | 3.8 | 5.1 | 1 | – | 1.5 | >60 | – | –
3 | Clc1ccc2c(NCCCCCCCCCCCCNc3ccnc4cc(Cl)ccc34)ccnc2c1 | 60 | 31 | -0.2 | 0 | – | 0.5 | 0 | – | –
4 | CC(CNc1ccnc2cc(Cl)ccc12)Nc1ccnc2cc(Cl)ccc12 (configuration not stated) | 3.5 | 3.9 | 5.7 | 3.4 | – | 1.1 | >60 | – | –
5 | Clc1ccc2c(NCCCCCCCNc3ccnc4cc(Cl)ccc34)ccnc2c1 | 1.9 | 4.3 | 7.2 | 2.6 | – | 2.3 | – | – | –
6 | Clc1ccc2c(NCCCCNc3ccnc4cc(Cl)ccc34)ccnc2c1 | 390 | 81 | 2.3 | 0.5 | – | 0.2 | 5.6 | – | –
7 | Clc1ccc2c(N3CCN(CCCN4CCN(c5ccnc6cc(Cl)ccc56)CC4)CC3)ccnc2c1 [PIPERAQUINE] | 8.3 | 16 | – | – | – | 1.9 | – | – | –
8 | CCN(CC)CCCC(C)Nc1ccnc2cc(Cl)ccc12 (configuration not stated) [CHLOROQUINE] | – | – | >60 | – | – | – | >60 | – | –
9 | Clc1ccc2c(NCCCCCCCCCCNc3ccnc4cc(Cl)ccc34)ccnc2c1 | 5.7 | 3.4 | 0.2 | 0.2 | – | 0.6 | 0.6 | – | –
10 | CC(CCCNc1ccnc2cc(Cl)ccc12)CNc1ccnc2cc(Cl)ccc12 (configuration not stated) | 2.7 | 3 | 3.6 | 1.2 | – | 1.1 | >60 | – | –
11 | Clc1ccc2c(NCCCNc3ccnc4cc(Cl)ccc34)ccnc2c1 | 15 | 83 | 0.4 | 0.2 | – | 5.5 | 1.2 | – | –
12 | Clc1ccc2c(NCCCCCCCCCNc3ccnc4cc(Cl)ccc34)ccnc2c1 | 3 | 2.3 | 7.4 | 3.1 | – | 0.8 | – | Lesions 15A | –
13 | Clc1ccc2c(NCCNc3ccnc4cc(Cl)ccc34)ccnc2c1 | 17 | 27 | 0.4 | 0 | – | 1.6 | 1.4 | – | –
14 | Clc1ccc2c(NCCCCCCNc3ccnc4cc(Cl)ccc34)ccnc2c1 | 21 | 23 | 3.9 | 0.4 | – | 1.1 | >60 | – | –
15 | Clc1ccc2c(NC3CCCCC3Nc3ccnc4cc(Cl)ccc34)ccnc2c1 (configuration not stated) | 1 | 1.4 | >60 | 8.5 | – | 1.4 | – | – | >60
